In ChEMBL document CHEMBL1152972, “Rearranged prenylated C6-C3 compounds and a highly oxygenated seco-prezizaane-type sesquiterpene from the stem bark of Illicium oligandrum” (2009):
Active and inactive are the calls of the source. The calls are words filed in the database; no cut-off is given here.

What was measured:
BGC-823 = assay: Cytotoxicity against human BGC823 cells; type: functional, cell-based
Bel-7402 = assay: Cytotoxicity against human Bel7402 cells; type: functional, cell-based
[1] = Antiinflammatory activity in rat PMNC assessed as inhibition of platelet activating factor-induced beta-glucuronidase release at 10 uM treated 15 mins before PAF challenge; type: functional; design: scale not given: the % may be the effect or the level left
Method in brief: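 Rat PMN suspension (2.5 × 10^6 cells/mL) preincubated with sample (stock 0.1 M in DMSO, diluted in RPMI-1640) 15 min at 37 °C, then cytochalasin B 5 min, then PAF; stopped on ice after 10 min. Supernatant incubated with phenolphthalein glucuronic acid in 0.1 M HOAc buffer pH 4.6, 37 °C, 18 h; NaOH added, A550 read; inhibitory ratio versus PAF and control wells; ginkgolide B reference.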

A549 = assay: Cytotoxicity against human A549 cells; type: functional, cell-based
A2780 = assay: Cytotoxicity against human A2780 cells; type: functional, cell-based
HCT-8 = assay: Cytotoxicity against human HCT8 cells; type: functional, cell-based

SMILES | Activity (BGC-823) | Activity (Bel-7402) | Activity [1] [%] | Activity (A549) | Activity (A2780) | Activity (HCT-8)
C=CCC1=C[C@]2(O)C[C@H](C(C)(C)O)OC2=CC1=O | inactive | inactive | 4.8 | inactive | inactive | inactive
C=CC[C@@H]1C[C@]2(O)C[C@H](C(C)(C)O)OC2=CC1=O [ILLIFUNONE C] | inactive | inactive | -9.4 | inactive | inactive | inactive
C=CC[C@H]1C[C@]2(O)C[C@H](C(C)(C)O)OC2=CC1=O [ILLIFUNONE D] | inactive | inactive | 18 | inactive | inactive | inactive
C=CCC1=C[C@]2(O)C[C@@H](O)C(C)(C)[C@H](C1=O)C2=O [ILLIOLIGANONE A] | inactive | inactive | -7.7 | inactive | inactive | inactive
C=CC[C@@]12C=C(C[C@H](O)C(C)(C)O)C(=O)C=C1OCO2 [ILLIOLIGANONE B] | inactive | inactive | 33.8 | inactive | inactive | inactive
C=CC[C@]1(C[C@H](O)C(C)(C)O)C=C2OCOC2=CC1=O [ILLIOLIGANONE C] | inactive | inactive | 20.1 | inactive | inactive | inactive
C[C@@H]1CC[C@@]2(O)[C@]13C[C@@H](OC(=O)[C@@H]3O)[C@@]1(O)C(=O)OC[C@@]21C [NEOMAJUCIN] | inactive | inactive | 22.4 | inactive | inactive | inactive
CO[C@]12OC[C@@]3(C)[C@@]4(O)CC[C@@H](COC(=O)c5ccccc5)[C@]4(C[C@@H](O1)[C@@]3(O)CO)[C@H]2O [OLIGANDRIORTHOLACTONE] | inactive | inactive | 15.8 | inactive | inactive | inactive
